Experimental data pooled from the literature.
Target: Myosin light chain kinase 2, skeletal/cardiac muscle (MYLK2, Homo sapiens, UniProt Q9H1R3)

| SMILES | effect on | action | technique | concentration | endpoint | result |
| --- | --- | --- | --- | --- | --- | --- |
| COc1cc(Nc2ncc(F)c(Nc3ccc4c(n3)NC(=O)C(C)(C)O4)n2)cc(OC)c1OC | binding |  | competition with immobilised ligand | 10 µM | inhibition | 58% |
| Cn1cncc1[C@@](O)(COc1ccc(C#N)cc1-c1ccc(OC(F)(F)F)cc1)c1ccc(C#N)cc1 | cell-free assay |  | competition with immobilised ligand | 1 µM | remaining binding | 100% |
| Cn1cc(-c2cccc(N3CCc4c(sc5c4CC(C)(C)C5)C3=O)c2CO)cc(Nc2ccncn2)c1=O | enzyme activity | inhibitor |  | 1 µM | inhibition | 14% |
| Nc1ncc(-c2nc(N3CCOCC3)nc(N3CCOCC3)n2)c(C(F)F)n1 | binding |  | competition with immobilised ligand | 10 µM | remaining binding | 92% |
| Cn1cc(-c2cc(F)cc(N3CCn4c(cc5c4CCCC5)C3=O)c2CO)cc(Nc2ccc(N3CCN(C4COC4)CC3)cn2)c1=O | enzyme activity | inhibitor |  | 0.1 µM | inhibition | 17% |
| O=c1[nH]c2ccccc2n1C1CCN(Cc2ccc(-c3[nH]c4cc5ncnc5cc4nc3-c3ccccc3)cc2)CC1 | cell-free assay |  |  | 0.5 µM | remaining signal | 103% |
| Cc1nn(C)cc1-c1nc2c(N3CCN(Cc4ccc(Cl)cc4)CC3)c(Cl)cnc2[nH]1 | binding |  | competition with immobilised ligand | 1 µM | remaining binding | 61% |
| CC(C)(C)c1cc(C=C(C#N)C#N)cc(Br)c1O | enzyme activity | inhibitor |  | 0.5 µM | remaining activity | 99.3% |
| COc1ncccc1-c1cnn2ccc(N3CCN(C(=O)OC(C)C)CC3)nc12 | binding |  | competition with immobilised ligand | 1 µM | remaining binding | 89% |
